# Assay results published in ChEMBL document CHEMBL4837214, “Design, synthesis, and biological evaluation of novel tetrahydroprotoberberine derivatives to reduce SREBPs expression for the treatment of hyperlipidemia” (Eur J Med Chem, 2021).
# Active and inactive are the calls of the source. No cut-off for these calls is given here.
# Legend:
# [1] = Oral bioavailability in Sprague-Dawley rat at 10 mg/kg measured upto 24 hrs by LC-MS/MS analysis; format: ADME, organism-based; conditions: in vivo
# Method in brief: (§1)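 Six SD rats split into two groups of three, dosed 1 mg/kg IV or 10 mg/kg orally. IV blood drawn at 2, 5, 15, 30 min and 1, 2, 4, 6, 8, 12 h. Oral blood drawn at 5, 15, 30 min and 1, 2, 4, 6, 8, 12, 24 h. Serum drug measured by LC/MS/MS. Parameters are the average of three runs.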
# [2] = Toxicity in high fat diet-induced C57BL/6J mouse assessed as change in heart morphology at 170 to 340 mg/kg, po administered for 6 weeks by H and E staining-based assay; format: organism-based; conditions: in vivo, 1008 h, dose 170-340 mg/kg
# Method in brief: (§2)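 Male C57BL/6J mice, six weeks old, fed a 45%-fat diet (HFD) for 15 weeks; chow-fed mice served as controls. Obese mice were randomized to vehicle (0.1% w/v CMC-Na) or 170 or 340 mg/kg, gavaged daily for 6 weeks while diet continued. Body weight, food intake, organ weights, serum lipids, tissue histology (H&E, Oil red O), liver SREBP blots and liver qPCR followed.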
# [3] = Toxicity in high fat diet-induced C57BL/6J mouse assessed as change in kidney morphology at 170 to 340 mg/kg, po administered for 6 weeks by H and E staining-based assay; format: organism-based; conditions: in vivo, 1008 h, dose 170-340 mg/kg; method in brief: as §2
# [4] = Half life in Sprague-Dawley rat at 10 mg/kg, po measured upto 24 hrs by LC-MS/MS analysis; format: ADME, organism-based; conditions: in vivo; method in brief: as §1
# [5] = AUC (0 to infinity) in Sprague-Dawley rat at 1 mg/kg, iv measured upto 12 hrs by LC-MS/MS analysis; format: ADME, organism-based; parameters: route intravenous, dose 1 mg/kg, time <=12; conditions: in vivo
# Method in brief: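 Six SD rats split into two groups (n=3 each), dosed once either intravenously at 1 mg/kg or orally at 10 mg/kg. Blood sampled at 2 min–12 h after IV dosing and at 5 min–24 h after oral dosing. Serum drug level measured by LC/MS/MS. AUC0-∞ is the mean of three runs.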
# [6] = Half life in Sprague-Dawley rat at 1 mg/kg, iv measured upto 12 hrs by LC-MS/MS analysis; format: ADME, organism-based; conditions: in vivo; method in brief: as §1
# Mus musculus [7] = experiment: […] activity in high fat diet-induced C57BL/6J mouse assessed as reduction in Fasn mRNA level in liver at 170 to 340 mg/kg, po administered daily for 6 weeks by qRT-PCR analysis; format: functional, organism-based; conditions: dose 170-340 mg/kg; method in brief: as §2
# [8] = Clearance in Sprague-Dawley rat at 10 mg/kg, po measured upto 24 hrs by LC-MS/MS analysis; format: ADME, organism-based; conditions: in vivo; method in brief: as §1
# HepG2 [9] = experiment: Down regulation of FASN gene expression in human HepG2 cells by qRT-PCR analysis; format: functional, cell-based
# Mus musculus [10] = experiment: Hypolipidemic activity in high fat diet-induced C57BL/6J mouse assessed as reduction in SREBPs expression in liver at 170 to 340 mg/kg, po administered daily for 6 weeks by Western blot analysis; format: functional, organism-based; conditions: dose 170-340 mg/kg; method in brief: as §2
# [11] = Cmax in Sprague-Dawley rat at 1 mg/kg, iv measured upto 12 hrs by LC-MS/MS analysis; format: ADME, organism-based; parameters: route intravenous, dose 1 mg/kg, time <=12; conditions: in vivo; method in brief: as §1
# [12] = Toxicity in high fat diet-induced C57BL/6J mouse assessed as reduction in food intake at 170 to 340 mg/kg, po measured every week for 6 weeks; format: organism-based; conditions: in vivo, 1008 h, dose 170-340 mg/kg; method in brief: as §2
# [13] = Toxicity in high fat diet-induced C57BL/6J mouse assessed as reduction in body weight at 170 to 340 mg/kg, po measured every week for 6 weeks; format: organism-based; conditions: in vivo, 1008 h, dose 170-340 mg/kg; method in brief: as §2
# HepG2 [14] = experiment: Down regulation of precursor and mature forms of SREBP-2 protein expression in human HepG2 cells after 24 hrs by Western blotting analysis; format: functional, cell-based; conditions: dose 5-80 µM
# Method in brief: (§3)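 HepG2 cells treated 24 h at the indicated doses and lysed in RIPA buffer with protease inhibitors; protein quantified by BCA. Lysates run on 10% SDS-PAGE and blotted to nitrocellulose. After 5% milk block, primary antibody applied overnight at 4 °C and secondary 1 h at room temperature. β-actin served as loading reference.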
# HepG2 [15] = experiment: Down regulation of ACC gene expression in human HepG2 cells by qRT-PCR analysis; format: functional, cell-based
# [16] = Clearance in Sprague-Dawley rat at 1 mg/kg, iv measured upto 12 hrs by LC-MS/MS analysis; format: ADME, organism-based; conditions: in vivo; method in brief: as §1
# Mus musculus [17] = experiment: Hypolipidemic activity in high fat diet-induced C57BL/6J mouse assessed as reduction in serum TC level at 170 to 340 mg/kg, po administered daily for 6 weeks; format: functional, organism-based; conditions: dose 170-340 mg/kg; method in brief: as §2
# HepG2 [18] = experiment: Down regulation of intracellular TG level in human HepG2 cells at 10 uM measured after 24 hrs; format: functional, cell-based
# Method in brief: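 HepG2 cells grown in six-well plates and exposed 24 h to compound at […]. Cells collected in PBS and sonicated (5 s on, 10 s off, 60 s total). Total cholesterol or triglyceride measured with a colorimetric determination kit.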
# HepG2 [19] = experiment: Effect on PCSK9 protein expression in human HepG2 cells at 10 uM incubated for 24 hrs by Western blotting analysis; format: functional, cell-based; method in brief: as §3
# HepG2 [20] = experiment: Cytotoxicity against human HepG2 cells assessed as reduction in cell viability at 10 uM after 24 hrs by CCK8 assay; format: functional
# [21] = Toxicity in C57BL/6J mouse assessed as reduction in liver weight at 170 to 340 mg/kg, po measured every week for 6 weeks; format: organism-based; conditions: in vivo, 1008 h, dose 170-340 mg/kg; method in brief: as §2
# Mus musculus [22] = experiment: Hypolipidemic activity in high fat diet-induced C57BL/6J mouse assessed as reduction in cell size of BAT at 170 to 340 mg/kg, po administered daily for 6 weeks by H and E staining based assay; format: functional, organism-based; conditions: dose 170-340 mg/kg; method in brief: as §2
# [23] = Toxicity in high fat diet-induced C57BL/6J mouse assessed as change in spleen morphology at 170 to 340 mg/kg, po administered for 6 weeks by H and E staining-based assay; format: organism-based; conditions: in vivo, 1008 h, dose 170-340 mg/kg; method in brief: as §2
# [24] = MRT (0 to infinity) in Sprague-Dawley rat at 10 mg/kg, po measured upto 24 hrs by LC-MS/MS analysis; format: ADME, organism-based; conditions: in vivo; method in brief: as §1
# Mus musculus [25] = experiment: Hypoglycemic activity in high fat diet-induced C57BL/6J mouse assessed as improvement in insulin tolerance at 170 to 340 mg/kg, po administered daily for 6 weeks and measured up to 120 mins by ITT method; format: functional, organism-based; conditions: dose 170-340 mg/kg; method in brief: as §2
# Mus musculus [26] = experiment: […] activity in high fat diet-induced C57BL/6J mouse assessed as reduction in ACC mRNA level in liver at 170 to 340 mg/kg, po administered daily for 6 weeks by qRT-PCR analysis; format: functional, organism-based; conditions: dose 170-340 mg/kg; method in brief: as §2
# Mus musculus [27] = experiment: […] activity in high fat diet-induced C57BL/6J mouse assessed as reduction in Scd mRNA level in liver at 170 to 340 mg/kg, po administered daily for 6 weeks by qRT-PCR analysis; format: functional, organism-based; conditions: dose 170-340 mg/kg; method in brief: as §2
# [28] = Tmax in Sprague-Dawley rat at 1 mg/kg, iv measured upto 12 hrs by LC-MS/MS analysis; format: ADME, organism-based; conditions: in vivo; method in brief: as §1
# Mus musculus [29] = experiment: Hypolipidemic activity in high fat diet-induced C57BL/6J mouse assessed as reduction in lipid accumulation in liver at 170 to 340 mg/kg, po administered daily for 6 weeks by Oil Red O staining based assay; format: functional, organism-based; conditions: dose 170-340 mg/kg; method in brief: as §2
# HepG2 [30] = experiment: Down regulation of LDLR gene expression in human HepG2 cells by qRT-PCR analysis; format: functional, cell-based
# [31] = MRT (0 to infinity) in Sprague-Dawley rat at 1 mg/kg, iv measured upto 12 hrs by LC-MS/MS analysis; format: ADME, organism-based; conditions: in vivo; method in brief: as §1
structure (smiles),measurement,setting,value
COc1ccc2c(c1OCC1CCCCC1)CN1CCc3cc4c(cc3C1C2)OCO4 (stereo unspecified),bioavailability,[1],65.1%
same,Activity,[2],Non-Toxic
same,Activity,[3],Non-Toxic
same,half-life,[4],5.36 h
same,AUC(0-inf),[5],659 ng·h/mL
same,half-life,[6],4.95 h
same,Activity,Mus musculus [7],Active
same,CL,[8],8.52 mL/min/kg
same,Activity,HepG2 [9],Active
same,Activity,Mus musculus [10],Active
same,Cmax,[11],901 ng/mL
same,Activity,[12],Non-Toxic
same,Activity,[13],Toxic
same,Activity,HepG2 [14],Dose-Dependent Effect
same,Activity,HepG2 [15],Active
same,clearance,[16],25.8 mL/min/kg
same,Activity,Mus musculus [17],Active
same,Activity,HepG2 [18],Active
same,Activity,HepG2 [19],inactive
same,Activity,HepG2 [20],93%
same,Activity,[21],Toxic
same,Activity,Mus musculus [22],Active
same,Activity,[23],Non-Toxic
same,MRT inf,[24],8.03 h
same,Activity,Mus musculus [25],Active
same,Activity,Mus musculus [26],Active
same,Activity,Mus musculus [27],Active
same,Tmax,[28],1.98 min
same,Activity,Mus musculus [29],Active
same,Activity,HepG2 [30],Active
same,MRT inf,[31],3.18 h
